UHRF1 MBD2 ctr: blocks human UHRF1 binding to methylated DNA; inhibition, % at 4.4 µM; UHRF1 binding to methylated oligo, TR-FRET; 370,000 tested, 0.75% active; in the data active = inhibition above about 21%;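 also: UHRF1 SRA domain binding a hemimethylated CpG hairpin DNA probe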
CASP6 VEID inh: inhibitors of human caspase-6 | P55212 | purified caspase-6, Z-VEID-R110 cleavage fluorescence | inhibition, % at 12.5 µM | 350,000 tested, 0.53% active | AID 686996;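 active = mean inhibition across replicates at least about 35%, with every replicate also reaching that limit, limit read from the data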
NSD2 inh: inhibitors of human histone methyltransferase NSD2 | inhibition, % at 12.5 µM | O96028 | AID 743445 | 310,000 tested, 0.54% active | NSD2 peptide methylation, AlphaScreen, 120 min; in the data active = inhibition above about 50%
MBD2 inh: MBD2-methylated oligo binding inhibition. Q9UBB5. TR-FRET, MBD2 binding to methylated oligonucleotide. inhibition, % at 4.4 µM. 370,000 tested, 0.31% active; in the data active = inhibition above about 13%
Target sequence (Q9UBB5 whole entry, looked up): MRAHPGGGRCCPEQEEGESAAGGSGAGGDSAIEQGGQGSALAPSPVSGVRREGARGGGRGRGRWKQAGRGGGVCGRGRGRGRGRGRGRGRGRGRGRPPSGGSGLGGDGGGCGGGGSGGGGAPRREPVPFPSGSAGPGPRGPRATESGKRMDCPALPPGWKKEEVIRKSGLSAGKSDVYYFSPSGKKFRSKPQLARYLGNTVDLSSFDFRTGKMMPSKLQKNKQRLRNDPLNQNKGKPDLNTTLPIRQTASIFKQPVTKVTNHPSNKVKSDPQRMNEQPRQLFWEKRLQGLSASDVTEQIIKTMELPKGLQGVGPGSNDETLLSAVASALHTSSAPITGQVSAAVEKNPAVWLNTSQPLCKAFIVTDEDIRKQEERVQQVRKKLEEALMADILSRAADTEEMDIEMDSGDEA
TDP2 absorb: TDP2 (human) inhibition, absorbance primary screen; recombinant TDP2, T5PNP hydrolysis, p-nitrophenol absorbance 415 nm; O95551; 370,000 tested, 0.34% active; inhibition, % at 12.8 µM;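 active = inhibition above the mean of all tested compounds plus 3 SD, set per campaign, cut at about 25% in these data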
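System – recombinant human TDP2 · Quantity – TDP2 enzyme at 120 nM final · Doses – single concentration, 12.8 µM nominal, with 1% DMSO · Incubation – 2 h at 37 °C · Measured by – epi absorbance of p-nitrophenol freed from T5PNP by hydrolysis · Read-out – % inhibition relative to enzyme-containing and enzyme-free wells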
LEDGF integ inh: blocks HIV-1 LEDGF/p75-dependent DNA integration; TR-FRET IN-LEDGF/p75 DNA integration, Eu/Cy5; inhibition, % at 3.7 µM; 370,000 tested, 0.64% active; AID 743269;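 active = inhibition above the screen-wide mean plus 3 SD, cut at about 13% in these data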;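 also: signal is the Cy5 over europium emission ratio at 671 and 618 nm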
Each line names hits and unclear results; the compound was inactive in the other large screens. Shown are actives, neighbours in structure and some others; about 1.9% of the full set was active somewhere.

O=C(CCC(=O)c1ccc(Cl)cc1)OCn1nnc2ccccc2c1=O	UHRF1 MBD2 ctr 56
O=[N+]([O-])c1ccccc1S(=O)(=O)Nc1nc2ccccc2s1	CASP6 VEID inh 44
COc1cc(OC)c(OC)cc1CN1CCSCC1	CASP6 VEID inh 35.7
C[C@H](CO)N1C[C@H](C)[C@H](CN(C)S(=O)(=O)c2ccccc2)Oc2ccc(NS(=O)(=O)c3ccc(Cl)cc3)cc2CC1=O	none (no result: UHRF1 MBD2 ctr, NSD2 inh, MBD2 inh, TDP2 absorb, LEDGF integ inh)
NC(=O)c1sc2nc3c(c(-c4ccco4)c2c1N)CCCC3	none
CN1CCN(C2CN(Cc3cn(Cc4ccc(F)cc4)nn3)S(=O)(=O)C2)CC1 (stereo not drawn)	UHRF1 MBD2 ctr 21 (no result: NSD2 inh)
COc1ccccc1/C=C/C(=O)NCC(=O)N/N=C/c1ccccc1	none
O=C(NC1CCCC1)C(=O)N(Cc1cccnc1)C(C(=O)NCC1CCCO1)c1ccco1 (stereo not drawn)	UHRF1 MBD2 ctr 26.3
CCc1ccccc1OCC(=O)OCC(=O)N1CC(=O)Nc2ccccc21	CASP6 VEID inh 59.5
Cc1ccc(S(=O)(=O)N[C@@H]2CC[C@@H](CCn3cc(C4(O)CCCC4)nn3)O[C@@H]2CO)cc1	none (no result: UHRF1 MBD2 ctr, NSD2 inh, MBD2 inh, TDP2 absorb, LEDGF integ inh)
C[C@@]12CCC=C[C@H]1[C@H](c1ccc3ccccc3c1Br)N(Cc1ccccc1)C2=O	none (no result: CASP6 VEID inh, NSD2 inh)
O=C1[C@@H](Oc2ccccc2)[C@@H](c2ccccc2)N1c1ccccc1	UHRF1 MBD2 ctr 22 (no result: NSD2 inh)
COc1ccc(CC(=O)N/N=C/c2cccn2-c2ccc([N+](=O)[O-])cc2)cc1OC	none (no result: CASP6 VEID inh)
C#CCN(C[C@@H]1[C@@H](OC(=O)NCc2ccccc2)[C@@H](OC(=O)NCc2ccccc2)CN(C(=O)OC(C)C)N1C(=O)OC(C)C)S(=O)(=O)c1ccc(C)cc1	UHRF1 MBD2 ctr 23.2 (no result: NSD2 inh)
Oc1cc(O)c2c(c1)O[C@H](c1ccc(O)c(O)c1)[C@@H](O)C2	none (no result: CASP6 VEID inh, NSD2 inh)
COCC(=O)N1[C@@H]2c3ccc(C4=CCCC4)c(=O)n3C[C@@H]2[C@@H](CO)[C@@H]1C(=O)N1CCCCC1	none (no result: UHRF1 MBD2 ctr, NSD2 inh, MBD2 inh, TDP2 absorb, LEDGF integ inh)
C[C@H](CO)N1C[C@H](C)[C@@H](CN(C)C(=O)Nc2cccc3ccccc23)Oc2c(NC(=O)C3CCOCC3)cccc2C1=O	CASP6 VEID inh 52 (no result: UHRF1 MBD2 ctr, NSD2 inh, MBD2 inh, TDP2 absorb, LEDGF integ inh)
Cc1ccc(C(=O)Nc2ccc(O)c(C(=O)O)c2)o1	UHRF1 MBD2 ctr 43.9
COc1ccc2c(CC(=O)OCC(=O)Nc3sc4c(c3C#N)CCC(C)C4)coc2c1 (stereo not drawn)	UHRF1 MBD2 ctr 40.8
CC(C)N1CC2(CC(c3ccccc3F)=NO2)CN1C(=O)c1ccc(C(C)(C)C)cc1 (stereo not drawn)	none (no result: NSD2 inh)
CC(C)NC(=O)N(C)C[C@@H]1Oc2ccc(NC(=O)Nc3ccc(F)cc3)cc2C(=O)N([C@H](C)CO)C[C@@H]1C	none (no result: UHRF1 MBD2 ctr, NSD2 inh, MBD2 inh, TDP2 absorb, LEDGF integ inh)
CC(=O)N1CC2(CC(c3ccccc3F)=NO2)CN1c1ccc(Cl)cc1 (stereo not drawn)	UHRF1 MBD2 ctr 21.9 (no result: NSD2 inh)
COc1ccc(N)c2c1C(=O)c1ccccc1C2=O	none (no result: CASP6 VEID inh, NSD2 inh)
CCCN(C)C[C@@H]1OCCCC[C@H](C)Oc2ccc(NC(=O)Cc3ccccc3)cc2C(=O)N([C@@H](C)CO)C[C@@H]1C	none (no result: UHRF1 MBD2 ctr, NSD2 inh, MBD2 inh, TDP2 absorb, LEDGF integ inh)
C[C@H]1CN([C@@H](C)CO)C(=O)Cc2cc(NS(=O)(=O)c3ccc(Cl)cc3)ccc2O[C@H]1CN(C)C	none (no result: UHRF1 MBD2 ctr, NSD2 inh, MBD2 inh, TDP2 absorb, LEDGF integ inh)
COc1ccc(/C=C2/C(=O)N(c3cccc(F)c3)N=C2C)c(OC)c1	none
COc1ccc(CCNCC(=O)Nc2c(C)cc(C)cc2C)cc1OC	UHRF1 MBD2 ctr 21
O=C(NC1CCCCC1)N[C@H]1CC[C@H](CCNS(=O)(=O)c2ccccc2)O[C@@H]1CO	none (no result: UHRF1 MBD2 ctr, NSD2 inh, MBD2 inh, TDP2 absorb, LEDGF integ inh)
CSC(=NCc1ccc(F)cc1)NS(=O)(=O)c1cccs1	UHRF1 MBD2 ctr 41.3
CO[C@@H]1CN(C)C(=O)c2ccc(NC(=O)C3CC3)cc2OC[C@@H](C)N(C(=O)CN2CCOCC2)C[C@@H]1C	none (no result: UHRF1 MBD2 ctr, NSD2 inh, MBD2 inh, TDP2 absorb, LEDGF integ inh)
C[C@@]12CCC=C[C@H]1[C@H](c1ccc3ccccc3c1)N(Cc1ccccc1)C2=O	UHRF1 MBD2 ctr 38.5 (no result: NSD2 inh)
CCCCCCCCCCCC(=O)N/N=C/c1ccco1	UHRF1 MBD2 ctr 27.1 (no result: CASP6 VEID inh)
CC1=[N+](C)c2c(ccc3cccnc23)C1(C)C	TDP2 absorb 37.8 (no result: NSD2 inh)
C[C@H](O)C#Cc1cnc2c(c1)C(=O)N([C@H](C)CO)C[C@@H](C)[C@H](CN(C)C(=O)c1ccc(F)cc1)O2	none (no result: UHRF1 MBD2 ctr, NSD2 inh, MBD2 inh, TDP2 absorb, LEDGF integ inh)
CCN(CCn1cccn1)C(=O)c1cc(COc2ccccc2SC)on1	UHRF1 MBD2 ctr 35
Cc1cccc(S(=O)(=O)N[C@@H]2CC[C@@H](CCNC(=O)Nc3cc(F)ccc3F)O[C@H]2CO)c1	none (no result: UHRF1 MBD2 ctr, NSD2 inh, MBD2 inh, TDP2 absorb, LEDGF integ inh)

Screens deposited in PubChem BioAssay by several laboratories.
